# Measurements: the M2OR odorant receptor database
# Experiments:
# Details in all cases: stereoisomer not certain
# [1] = biological target: T1, Or10j5 (Mus musculus) (UniProt Q62007)
# T1 sequence (whole entry): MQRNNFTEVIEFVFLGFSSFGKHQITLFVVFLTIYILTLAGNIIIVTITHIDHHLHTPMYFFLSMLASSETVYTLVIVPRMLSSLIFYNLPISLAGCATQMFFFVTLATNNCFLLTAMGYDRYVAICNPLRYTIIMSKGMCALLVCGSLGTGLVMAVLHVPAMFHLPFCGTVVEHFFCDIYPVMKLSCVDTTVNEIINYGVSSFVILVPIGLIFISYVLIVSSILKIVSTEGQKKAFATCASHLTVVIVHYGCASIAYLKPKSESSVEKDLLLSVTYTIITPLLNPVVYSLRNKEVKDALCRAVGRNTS
# In short: (§1)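 Transient luciferase assays in mammalian cell lines were common, though methods varied by source. The values come from published papers and their supplementary material, with extra details from the original authors when needed. Responsive refers to a measured signal the original authors judged statistically different from baseline, and non-responsive (inactive) to the remainder.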
# [2] = biological target: T2, Or5p57 (Mus musculus) (UniProt Q8VEZ0)
# T2 sequence (whole entry): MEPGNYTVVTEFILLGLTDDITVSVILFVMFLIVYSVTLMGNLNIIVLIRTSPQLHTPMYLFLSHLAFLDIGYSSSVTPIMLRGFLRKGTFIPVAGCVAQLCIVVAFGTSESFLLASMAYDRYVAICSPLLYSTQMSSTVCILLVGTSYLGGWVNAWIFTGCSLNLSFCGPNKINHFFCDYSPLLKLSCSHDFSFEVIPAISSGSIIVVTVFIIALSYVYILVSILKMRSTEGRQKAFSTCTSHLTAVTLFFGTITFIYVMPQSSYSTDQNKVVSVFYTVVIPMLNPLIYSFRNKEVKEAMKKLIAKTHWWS
# In short: as §1
# [3] = biological target: T3, Or1m1 (Mus musculus) (UniProt Q8VFM9)
# T3 sequence (whole entry): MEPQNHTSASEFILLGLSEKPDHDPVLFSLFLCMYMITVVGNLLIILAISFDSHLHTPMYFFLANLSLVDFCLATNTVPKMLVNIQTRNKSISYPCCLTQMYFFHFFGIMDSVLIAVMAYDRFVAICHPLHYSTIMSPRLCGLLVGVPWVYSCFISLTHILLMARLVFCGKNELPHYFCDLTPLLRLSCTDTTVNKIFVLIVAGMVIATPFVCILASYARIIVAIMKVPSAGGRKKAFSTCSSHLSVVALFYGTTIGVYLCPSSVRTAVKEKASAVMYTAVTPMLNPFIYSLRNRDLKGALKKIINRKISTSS
# In short: as §1
# [4] = biological target: T4, Or2c1 (Mus musculus) (UniProt P23275)
# T4 sequence (whole entry): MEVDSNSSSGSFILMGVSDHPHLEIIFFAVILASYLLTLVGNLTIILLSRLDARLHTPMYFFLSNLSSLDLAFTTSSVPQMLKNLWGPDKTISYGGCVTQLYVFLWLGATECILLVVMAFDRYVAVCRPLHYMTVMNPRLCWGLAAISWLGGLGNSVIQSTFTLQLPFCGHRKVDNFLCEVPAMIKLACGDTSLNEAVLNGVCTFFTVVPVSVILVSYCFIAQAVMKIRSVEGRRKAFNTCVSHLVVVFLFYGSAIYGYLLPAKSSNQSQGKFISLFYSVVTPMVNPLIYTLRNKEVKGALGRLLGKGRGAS
# In short: as §1
# [5] = biological target: T5, Or5ar1 (Mus musculus) (UniProt Q8VGS3)
# T5 sequence (whole entry): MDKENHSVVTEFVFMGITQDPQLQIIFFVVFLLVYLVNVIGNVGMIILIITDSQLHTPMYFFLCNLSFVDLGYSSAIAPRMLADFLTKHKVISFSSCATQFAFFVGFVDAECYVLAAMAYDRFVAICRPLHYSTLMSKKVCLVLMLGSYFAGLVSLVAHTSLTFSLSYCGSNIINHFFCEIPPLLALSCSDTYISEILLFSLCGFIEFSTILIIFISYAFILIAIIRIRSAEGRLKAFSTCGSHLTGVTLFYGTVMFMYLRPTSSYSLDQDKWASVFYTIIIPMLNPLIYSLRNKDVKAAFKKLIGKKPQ
# In short: as §1
# [6] = biological target: T6, Or5p80 (Mus musculus) (UniProt Q8VG42)
# T6 sequence (whole entry): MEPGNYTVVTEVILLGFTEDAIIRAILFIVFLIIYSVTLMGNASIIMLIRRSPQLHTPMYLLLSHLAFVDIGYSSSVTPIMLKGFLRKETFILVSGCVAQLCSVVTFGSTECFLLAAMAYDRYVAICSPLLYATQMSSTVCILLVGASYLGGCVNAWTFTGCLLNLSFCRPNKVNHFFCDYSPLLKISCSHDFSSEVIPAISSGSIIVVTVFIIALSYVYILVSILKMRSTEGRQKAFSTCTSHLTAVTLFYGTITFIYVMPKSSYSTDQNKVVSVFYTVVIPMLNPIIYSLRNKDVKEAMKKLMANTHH
# In short: as §1
# [7] = biological target: T7, Or7a40 (Mus musculus) (UniProt Q9JHB2)
# T7 sequence (whole entry): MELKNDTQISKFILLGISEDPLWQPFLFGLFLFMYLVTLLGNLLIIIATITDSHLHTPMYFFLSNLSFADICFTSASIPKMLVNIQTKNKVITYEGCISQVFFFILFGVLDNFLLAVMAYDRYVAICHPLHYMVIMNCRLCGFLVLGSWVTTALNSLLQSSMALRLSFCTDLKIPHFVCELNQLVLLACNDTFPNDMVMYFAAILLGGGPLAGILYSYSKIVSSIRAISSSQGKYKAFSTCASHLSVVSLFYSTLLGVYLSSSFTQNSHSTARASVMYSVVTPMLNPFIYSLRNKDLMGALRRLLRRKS
# In short: as §1
# [8] = biological target: Or8b3 (Mus musculus) (UniProt Q60886)
# In short: as §1
# 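Note: active if original authors judged signal statistically different from baseline.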
# Chain of Or8b3 (Mus musculus) (Q60886 whole entry): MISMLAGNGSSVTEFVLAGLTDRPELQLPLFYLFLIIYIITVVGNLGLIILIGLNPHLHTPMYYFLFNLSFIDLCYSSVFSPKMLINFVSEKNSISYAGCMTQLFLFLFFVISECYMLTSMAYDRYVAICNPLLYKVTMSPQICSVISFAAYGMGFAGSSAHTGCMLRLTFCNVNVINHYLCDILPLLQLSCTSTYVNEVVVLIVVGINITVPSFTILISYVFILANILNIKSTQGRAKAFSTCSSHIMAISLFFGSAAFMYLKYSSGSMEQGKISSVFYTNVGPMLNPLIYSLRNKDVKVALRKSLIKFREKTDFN
structure (smiles),measurement,setting,value
O=C([O-])CCCCC(=O)[O-].[H+].[H+],odorant receptor agonist call,[1],inactive
same,odorant receptor agonist call,[2],inactive
CCCCC(=O)CC,odorant receptor agonist call,[3],inactive
same,odorant receptor agonist call,[4],inactive
same,odorant receptor agonist call,[5],inactive
same,odorant receptor agonist call,[6],inactive
same,odorant receptor agonist call,[7],inactive
O=C(O)CCCBr,odorant receptor agonist call,[1],inactive
same,odorant receptor agonist call,[2],inactive
O=C(O)CCCCCCCCC(=O)O,odorant receptor agonist call,[3],inactive
same,odorant receptor agonist call,[5],inactive
C=CCOC(=O)CCCCCC,odorant receptor agonist call,[3],inactive
same,odorant receptor agonist call,[4],inactive
same,odorant receptor agonist call,[5],inactive
same,odorant receptor agonist call,[6],inactive
same,odorant receptor agonist call,[7],inactive
CCCCCCCCO,odorant receptor agonist call,[3],inactive
same,odorant receptor agonist call,[4],inactive
same,odorant receptor agonist call,[5],inactive
same,odorant receptor agonist call,[2],inactive
same,odorant receptor agonist call,[6],inactive
same,odorant receptor agonist call,[7],inactive
CC(C)=CCCC(C)=CCOC(=O)C(C)C,odorant receptor agonist call,[3],inactive
same,odorant receptor agonist call,[5],inactive
c1ccccc1,odorant receptor agonist call,[3],inactive
same,odorant receptor agonist call,[4],inactive
same,odorant receptor agonist call,[5],inactive
same,odorant receptor agonist call,[6],inactive
same,odorant receptor agonist call,[7],inactive
O=C(O)CCCCBr,odorant receptor agonist call,[1],inactive
same,odorant receptor agonist call,[2],inactive
CCCCCC=O,odorant receptor agonist call,[3],inactive
same,odorant receptor agonist call,[4],inactive
same,odorant receptor agonist call,[5],inactive
same,odorant receptor agonist call,[6],inactive
same,odorant receptor agonist call,[7],inactive
CCCCCCCCCCO,odorant receptor agonist call,[3],inactive
same,odorant receptor agonist call,[4],inactive
same,odorant receptor agonist call,[5],inactive
same,odorant receptor agonist call,[6],inactive
same,odorant receptor agonist call,[7],inactive
CCCCCCCCCS,odorant receptor agonist call,[3],inactive
same,odorant receptor agonist call,[4],inactive
same,odorant receptor agonist call,[5],inactive
same,odorant receptor agonist call,[6],inactive
same,odorant receptor agonist call,[7],inactive
CCCCCC1=C(C)CCC1=O,odorant receptor agonist call,[3],inactive
same,odorant receptor agonist call,[4],inactive
same,odorant receptor agonist call,[5],inactive
same,odorant receptor agonist call,[6],inactive
same,odorant receptor agonist call,[7],active
CCCCCOC(=O)CCCCC,odorant receptor agonist call,[3],inactive
same,odorant receptor agonist call,[4],active
same,odorant receptor agonist call,[5],inactive
same,odorant receptor agonist call,[6],inactive
same,odorant receptor agonist call,[7],inactive
CCCCC(C)=O,odorant receptor agonist call,[3],inactive
same,odorant receptor agonist call,[4],inactive
same,odorant receptor agonist call,[5],inactive
same,odorant receptor agonist call,[6],inactive
same,odorant receptor agonist call,[7],inactive
CCCCOC=O,odorant receptor agonist call,[3],inactive
same,odorant receptor agonist call,[4],inactive
same,odorant receptor agonist call,[5],inactive
same,odorant receptor agonist call,[6],inactive
same,odorant receptor agonist call,[7],inactive
CCC(=O)O,odorant receptor agonist call,[3],inactive
same,odorant receptor agonist call,[4],inactive
same,odorant receptor agonist call,[5],inactive
same,odorant receptor agonist call,[6],inactive
same,odorant receptor agonist call,[7],inactive
CC(C)=CCCC(C)CCO (stereo unspecified),odorant receptor agonist call,[3],inactive
same,odorant receptor agonist call,[4],inactive
same,odorant receptor agonist call,[5],inactive
same,odorant receptor agonist call,[6],inactive
same,odorant receptor agonist call,[7],inactive
CC(=O)OCC=C(C)C,odorant receptor agonist call,[3],inactive
same,odorant receptor agonist call,[4],inactive
same,odorant receptor agonist call,[5],active
same,odorant receptor agonist call,[6],inactive
same,odorant receptor agonist call,[7],inactive
CCCCCCC(C)=O,odorant receptor agonist call,[3],inactive
same,odorant receptor agonist call,[4],inactive
same,odorant receptor agonist call,[5],inactive
same,odorant receptor agonist call,[6],inactive
same,odorant receptor agonist call,[7],inactive
CCCCCC(=O)CC,odorant receptor agonist call,[3],inactive
same,odorant receptor agonist call,[4],inactive
same,odorant receptor agonist call,[5],inactive
same,odorant receptor agonist call,[6],inactive
same,odorant receptor agonist call,[7],inactive
CC12CCC(CC1=O)C2(C)C (stereo unspecified),odorant receptor agonist call,[3],inactive
same,odorant receptor agonist call,[4],inactive
same,odorant receptor agonist call,[5],inactive
same,odorant receptor agonist call,[6],inactive
same,odorant receptor agonist call,[7],inactive
O=C1CCOc2ccccc21,odorant receptor agonist call,[3],inactive
same,odorant receptor agonist call,[4],inactive
same,odorant receptor agonist call,[5],inactive
same,odorant receptor agonist call,[6],inactive
same,odorant receptor agonist call,[7],inactive
same,odorant receptor agonist call,[8],inactive
CCSCC,odorant receptor agonist call,[3],inactive
same,odorant receptor agonist call,[5],inactive
Cc1ccc(OC(=O)C(C)C)cc1,odorant receptor agonist call,[3],inactive
same,odorant receptor agonist call,[5],inactive
CCOC(=O)C(C)CC (stereo unspecified),odorant receptor agonist call,[3],inactive
same,odorant receptor agonist call,[5],inactive
CCCC(C)C(=O)OCC (stereo unspecified),odorant receptor agonist call,[3],inactive
same,odorant receptor agonist call,[5],inactive
CCCCCCC(C)O (stereo unspecified),odorant receptor agonist call,[3],inactive
same,odorant receptor agonist call,[5],inactive
CC=CC(=O)C1=C(C)CCCC1(C)C,odorant receptor agonist call,[3],inactive
same,odorant receptor agonist call,[5],inactive
C=CC(C)=CCC=C(C)CCC=C(C)C,odorant receptor agonist call,[3],inactive
same,odorant receptor agonist call,[5],inactive
CCCCCOC(=O)CC,odorant receptor agonist call,[3],inactive
same,odorant receptor agonist call,[5],inactive
c1ccc2ncccc2c1,odorant receptor agonist call,[3],inactive
same,odorant receptor agonist call,[5],inactive
COc1ccccc1,odorant receptor agonist call,[3],inactive
same,odorant receptor agonist call,[5],inactive
Cc1c(C)c(C)c(C=O)c(C)c1C,odorant receptor agonist call,[3],inactive
same,odorant receptor agonist call,[5],inactive
CC(=O)C1(C)CC2=C(CCCC2(C)C)CC1C (stereo unspecified),odorant receptor agonist call,[3],inactive
same,odorant receptor agonist call,[5],inactive
OCCCCCCCCCO,odorant receptor agonist call,[3],inactive
same,odorant receptor agonist call,[5],inactive
OCCc1ccccc1,odorant receptor agonist call,[3],inactive
same,odorant receptor agonist call,[5],inactive
CCC=CCCCCC=O,odorant receptor agonist call,[3],inactive
same,odorant receptor agonist call,[5],inactive
CCCCCC(C)O (stereo unspecified),odorant receptor agonist call,[3],inactive
same,odorant receptor agonist call,[5],inactive
CCc1occc(=O)c1O,odorant receptor agonist call,[3],inactive
same,odorant receptor agonist call,[5],inactive
CC1(C)CC(=O)CC(=O)C1,odorant receptor agonist call,[3],inactive
same,odorant receptor agonist call,[5],inactive
CC=Cc1ccc(OC)cc1,odorant receptor agonist call,[3],inactive
same,odorant receptor agonist call,[5],inactive
CCCCCCCCC=CC=O,odorant receptor agonist call,[3],inactive
same,odorant receptor agonist call,[5],inactive
Cc1ccc(C(C)C)c(O)c1,odorant receptor agonist call,[3],inactive
same,odorant receptor agonist call,[5],inactive
CCC=CCCC=CC=O,odorant receptor agonist call,[3],inactive
same,odorant receptor agonist call,[5],inactive
Cc1ccc2c(c1)OCC(=O)CO2,odorant receptor agonist call,[3],inactive
same,odorant receptor agonist call,[5],inactive
C=C1C2CCC(C2)C1(C)C (stereo unspecified),odorant receptor agonist call,[3],inactive
same,odorant receptor agonist call,[5],inactive
C=CC(=C)CCC=C(C)C,odorant receptor agonist call,[3],inactive
same,odorant receptor agonist call,[5],inactive
CC=C(C)C=O,odorant receptor agonist call,[3],inactive
same,odorant receptor agonist call,[5],inactive
CC(=O)OCCc1ccccc1,odorant receptor agonist call,[3],inactive
same,odorant receptor agonist call,[5],inactive
CNc1ccccc1C(=O)OC,odorant receptor agonist call,[3],inactive
same,odorant receptor agonist call,[5],inactive
CC(=O)C=CC1=C(C)CCCC1(C)C,odorant receptor agonist call,[3],inactive
same,odorant receptor agonist call,[5],inactive
Cc1ccccc1OC(=O)C(C)C,odorant receptor agonist call,[3],inactive
same,odorant receptor agonist call,[5],inactive
C=C(CC)CCCC(C)(C)O,odorant receptor agonist call,[3],inactive
same,odorant receptor agonist call,[5],inactive
Cc1occc1SSc1ccoc1C,odorant receptor agonist call,[3],inactive
same,odorant receptor agonist call,[5],inactive
CCCCCCC(=O)OCCCC,odorant receptor agonist call,[3],inactive
same,odorant receptor agonist call,[5],inactive
CC(C)CS,odorant receptor agonist call,[3],inactive
same,odorant receptor agonist call,[5],inactive
CCc1ccc(O)cc1,odorant receptor agonist call,[3],inactive
same,odorant receptor agonist call,[5],inactive
C=CC(=O)CCCCC,odorant receptor agonist call,[3],inactive
same,odorant receptor agonist call,[5],inactive
CCCCCCCCCCOC(C)=O,odorant receptor agonist call,[3],inactive
same,odorant receptor agonist call,[5],inactive
C1CCOCC1,odorant receptor agonist call,[3],inactive
same,odorant receptor agonist call,[5],inactive
CC1CCC(C(C)C)C(=O)C1 (stereo unspecified),odorant receptor agonist call,[3],inactive
same,odorant receptor agonist call,[5],inactive
COc1nccnc1C,odorant receptor agonist call,[3],inactive
same,odorant receptor agonist call,[5],inactive
CC(=O)OCc1ccc2c(c1)OCO2,odorant receptor agonist call,[3],inactive
same,odorant receptor agonist call,[5],inactive
COC(OC)c1ccccc1,odorant receptor agonist call,[3],inactive
same,odorant receptor agonist call,[5],inactive
OCC=Cc1ccccc1,odorant receptor agonist call,[3],inactive
same,odorant receptor agonist call,[5],inactive
CCCCCCCCOC=O,odorant receptor agonist call,[3],inactive
same,odorant receptor agonist call,[5],inactive
CCCCCCC(C=O)=Cc1ccccc1,odorant receptor agonist call,[3],inactive
same,odorant receptor agonist call,[5],inactive
Cc1ccc(C(C)C)cc1,odorant receptor agonist call,[3],inactive
same,odorant receptor agonist call,[5],inactive
C=C(C)C1CC=C(C)CC1 (stereo unspecified),odorant receptor agonist call,[3],inactive
same,odorant receptor agonist call,[5],inactive
